Experimental data published in ChEMBL document CHEMBL3120159, “Discovery of 2-pyridone derivatives as potent HIV-1 NNRTIs using molecular hybridization based on crystallographic overlays” (Bioorg Med Chem, 2014).

Legend:
[1] = Selectivity index, ratio of CC50 for human MT4 cells to EC50 for HIV2 ROD; assay type: toxicity, cell-based; settings: read-out: Ratio CC50/EC50
Outline: (§1)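 Selectivity index is CC₅₀/EC₅₀. Both values come from the same MTT assay in MT-4 cells: mock-infected and virus-infected (100-300 CCID₅₀) wells were run in parallel and read at day 5.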

[2] = Selectivity index, ratio of CC50 for human MT4 cells to EC50 for HIV1 RES056; assay type: toxicity, cell-based; settings: read-out: Ratio CC50/EC50; outline: as §1
[3] = test system: Human immunodeficiency virus 2; experiment: Antiviral activity against HIV2 ROD infected in human MT4 cells assessed as protection against virus-induced cytopathic effect after 5 days by MTT assay; assay type: functional, organism-based; settings: Human immunodeficiency virus 2, ISOLATE ROD, MT4, 120 h
Outline: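 MT-4 cells resuspended at 6 × 10⁵ cells/mL after centrifugation at 200 g for 5 min. HIV-2 (ROD) added at 100-300 CCID₅₀. Test compound given as serial five-fold dilutions, triplicate wells. Viability of infected cells measured spectrophotometrically by MTT after 5 days. EC₅₀ = concentration giving 50% protection against viral cytopathic effect.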

[4] = Selectivity index, ratio of CC50 for human MT4 cells to EC50 for HIV1 3B; assay type: toxicity, cell-based; settings: read-out: Ratio CC50/EC50; outline: as §1
[5] = Cytotoxicity against human MT4 cells after 5 days by MTT assay; assay type: cell-based
Outline: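 Exponentially growing MT-4 cells resuspended at 6 × 10⁵ cells/mL and exposed to serial five-fold compound dilutions in triplicate, mock-infected alongside infected wells. Viability read by MTT assay at day 5. CC₅₀ = concentration reducing mock-infected cell viability by 50%.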

[6] = test system: Human immunodeficiency virus 1; experiment: Antiviral activity against HIV1 RES056 harboring reverse transcriptase K103N/Y181C double mutant infected in human MT4 cells assessed as protection against virus-induced cytopathic effect after 5 days by MTT assay; assay type: functional, organism-based; settings: Human immunodeficiency virus 1, RES056, MT4, 120 h
Outline: (§2)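 MT-4 cells, growing exponentially, were spun and resuspended at 6 × 10⁵ cells/mL. They were infected at the start together with compound, given as serial five-fold dilutions in triplicate wells, with mock-infected wells run in parallel. Viability was read by MTT after 5 days. EC₅₀ is the concentration giving 50% protection against viral cytopathic effect.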

[7] = test system: Human immunodeficiency virus 1; experiment: Antiviral activity against HIV1 3B harboring wild type reverse transcriptase infected in human MT4 cells assessed as protection against virus-induced cytopathic effect after 5 days by MTT assay; assay type: functional, organism-based; settings: Human immunodeficiency virus 1, 3B, MT4, 120 h; outline: as §2
[8] = target: Human immunodeficiency virus type 1 reverse transcriptase (Human immunodeficiency virus 1, UniProt Q72547); experiment: Inhibition of HIV1 reverse transcriptase assessed as inhibition of biotinylated dUTP incorporation after 1 hr by ELISA
Outline: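 Recombinant HIV-1 RT kit (colorimetric ELISA). Poly(A)·oligo(dT)₁₅ template/primer with DIG-dUTP, biotin-dUTP and dTTP, ±inhibitor, 1 h at 37 °C. Product captured on streptavidin plate (1 h, 37 °C), then anti-DIG-POD (1 h, 37 °C), ABTS developed at 25 °C, A405 read. IC₅₀ = concentration inhibiting biotin-dUTP incorporation by 50%.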

[9] = test system: Human immunodeficiency virus 1; experiment: Antiviral activity against HIV1 harboring reverse transcriptase K101N mutant infected in human MT4 cells; assay type: functional, organism-based; settings: Human immunodeficiency virus 1, MT4
[10] = test system: Human immunodeficiency virus 1; experiment: Antiviral activity against HIV1 harboring reverse transcriptase K101N/Y181C double mutant infected in human MT4 cells; assay type: functional, organism-based; settings: Human immunodeficiency virus 1, MT4
[11] = test system: Human immunodeficiency virus 1; experiment: Antiviral activity against HIV1 harboring reverse transcriptase Y181C mutant infected in human MT4 cells; assay type: functional, organism-based; settings: Human immunodeficiency virus 1, MT4
[12] = test system: Human immunodeficiency virus 1; experiment: Antiviral activity against HIV1 harboring wild type reverse transcriptase infected in human MT4 cells; assay type: functional, organism-based; settings: Human immunodeficiency virus 1, MT4

Row | SMILES | selectivity ratio [1] | selectivity ratio [2] | EC50 [3] [µM] | selectivity ratio [4] | CC50 at 120 h [5] [µM] | EC50 [6] [µM] | EC50 [7] [nM] | IC50 [8] [µM] | EC50 [9] [nM] | EC50 [10] [nM] | EC50 [11] [nM] | EC50 [12] [nM]
1 | Cc1cccc(C)c1Oc1cc(Nc2ccc(C#N)cc2)[nH]c(=O)c1Cl | < 1 | < 1 | > 29 | 12 | 29 | > 29 | 2400 |  |  |  |  | 
2 | Cc1cc(C#N)cc(C)c1Oc1cc(Nc2ccc(C#N)cc2)[nH]c(=O)c1I | 1 | 1 | > 259 | > 89 | > 259 | > 259 | 2900 |  |  |  |  | 
3 | COc1cc(Oc2c(C)cc(C)cc2C)cc(Nc2ccc(C)cc2)n1 | < 1 |  | > 35 | < 1 | 35 |  | > 35000 |  |  |  |  | 
4 | Cc1ccnc2c1NC(=O)c1cccnc1N2C1CC1 [NEVIRAPINE] |  |  |  |  | > 15 |  |  |  |  |  |  | 
5 | Cc1cc(C#N)cc(C)c1Oc1cc(Nc2ccc(C#N)cc2)[nH]c(=O)c1 | < 1 | < 1 | > 25 | 166 | 25 | > 25 | 150 | 5.2 |  |  |  | 
6 | Cc1cc(/C=C/C#N)cc(C)c1Nc1ccnc(Nc2ccc(C#N)cc2)n1 [RILPIVIRINE] |  |  |  |  |  |  |  |  | 0.3 |  |  | 
7 | Cc1cc(C)cc(Oc2cc(Nc3ccc(C#N)cc3)[nH]c(=O)c2)c1 | < 1 |  | > 46 | < 1 | 46 |  | > 46000 |  |  |  |  | 
8 | Cc1cccc(C)c1Oc1cc(Nc2ccc(C#N)cc2)[nH]c(=O)c1 | < 1 | < 1 | > 36 | 26 | 36 | > 36 | 1400 |  |  |  |  | 
9 | Cc1cc(C)cc(Oc2cc(Nc3ccc(C#N)cc3)[nH]c(=O)c2Br)c1 | < 1 |  | > 19 | < 1 | 19 |  | > 19000 |  |  |  |  | 
10 | Cc1cc(C#N)cc(C)c1Oc1cc(Nc2ccc(C#N)cc2)[nH]c(=O)c1Cl | 1 | 1 | > 319 | > 44 | > 319 | > 319 | 7200 |  |  |  |  | 
11 | Cc1cccc(C)c1Oc1cc(Nc2ccc(C#N)cc2)[nH]c(=O)c1I | < 1 | < 1 | > 28 | 16 | 28 | > 28 | 1700 |  |  |  |  | 
12 | COc1cc(Oc2c(C)cccc2C)cc(Nc2ccc(C#N)cc2)n1 | < 1 |  | > 8.8 | < 1 | 8.5 |  | > 8500 |  |  |  |  | 
13 | COc1cc(Oc2c(C)cc(C)cc2C)cc(Nc2ccc(C#N)cc2)n1 | < 1 | < 1 | > 29 | 35 | 29 | > 29 | 840 |  |  |  |  | 
14 | Cc1cc(C)cc(Oc2cc(Nc3ccc(C#N)cc3)[nH]c(=O)c2I)c1 | < 1 |  | > 24 | < 1 | 24 |  | > 24000 |  |  |  |  | 
15 | Cc1cc(C)cc(Oc2c(CSCc3ccco3)c(C)[nH]c(=O)c2I)c1 |  |  |  |  |  |  |  |  | 1 | 4 | 5 | 2
16 | Cc1cc(C)c(Oc2cc(Nc3ccc(C#N)cc3)[nH]c(=O)c2I)c(C)c1 | < 1 | < 1 | > 34 | 6 | 34 | > 34 | 5600 |  |  |  |  | 
17 | Cc1cc(C#N)cc(C)c1Oc1nc(Nc2ccc(C#N)cc2)nc(N)c1Br [ETRAVIRINE] |  |  |  |  |  |  |  |  | 1.2 | 4.3 |  | 
18 | Cc1cc(C)c(Oc2cc(Nc3ccc([N+](=O)[O-])cc3)[nH]c(=O)c2)c(C)c1 | < 1 | < 1 | > 26 | 19 | 26 | > 26 | 1400 |  |  |  |  | 
19 | Cc1cc(C)c(Oc2cc(Nc3ccc(C#N)cc3)[nH]c(=O)c2)c(C)c1 | < 1 | < 1 | > 32 | 87 | 32 | > 32 | 370 | 39 |  |  |  | 
20 | COc1cc(Oc2c(C)cc(C#N)cc2C)cc(Nc2ccc(C#N)cc2)n1 | ≤ 1 | 1 | > 147 | ≥ 211 | > 147 | > 147 | 700 |  |  |  |  | 
21 | Cc1cc(C#N)cc(C)c1Oc1cc(Nc2ccc(C#N)cc2)[nH]c(=O)c1Br | 1 | 1 | > 287 | > 244 | > 287 | > 287 | 1200 |  |  |  |  | 
22 | Cc1cc(C)cc(Oc2cc(Nc3ccc(C#N)cc3)[nH]c(=O)c2Cl)c1 | < 1 |  | > 21 | < 1 | 21 |  | > 21000 |  |  |  |  | 
23 | Cc1cccc(C)c1Oc1cc(Nc2ccc(C#N)cc2)[nH]c(=O)c1Br | < 1 | < 1 | > 63 | 17 | 63 | > 63 | 3600 |  |  |  |  | 
24 | Cc1cc(C)c(Oc2cc(Nc3ccc(C#N)cc3)[nH]c(=O)c2Cl)c(C)c1 | 1 | 1 | > 329 | > 35 | > 329 | > 329 | 9300 |  |  |  |  | 
25 | Cc1ccc(Nc2cc(Oc3c(C)cc(C)cc3C)cc(=O)[nH]2)cc1 | < 1 | < 1 | > 37 | 26 | 37 | > 37 | 1400 |  |  |  |  | 
26 | COc1cc(Oc2c(C)cc(C)cc2C)cc(Nc2ccc([N+](=O)[O-])cc2)n1 | < 1 |  | > 7.2 | < 1 | 7.2 |  | > 7200 |  |  |  |  | 
27 | Cc1cc(C)c(Oc2cc(Nc3ccc(C#N)cc3)[nH]c(=O)c2Br)c(C)c1 | 1 | 1 | > 294 | > 9 | > 294 | > 294 | 32000 |  |  |  |  | 
28 | COc1cc(Oc2cc(C)cc(C)c2)cc(Nc2ccc(C#N)cc2)n1 | < 1 |  | > 20 | < 1 | 20 |  | > 20000 |  |  |  |  | 
29 | CC(C)Nc1cccnc1N1CCN(C(=O)c2cc3cc(NS(C)(=O)=O)ccc3[nH]2)CC1 [DELAVIRDINE] |  |  |  | > 40 | > 36 | > 36 | 910 |  |  |  |  | 
